What was measured:
human DP1 receptors = molecular target: T1, human DP1 receptors (Homo sapiens, UniProt Q13258); test: cAMP TR-FRET counter screen in C6-glioma cells, DP1; type: cell-based; details: read-out: DP1 KB; Schild KB; C6-glioma cells overexpressing DP1; agonist BW245C
T1 sequence (Q13258 1-359): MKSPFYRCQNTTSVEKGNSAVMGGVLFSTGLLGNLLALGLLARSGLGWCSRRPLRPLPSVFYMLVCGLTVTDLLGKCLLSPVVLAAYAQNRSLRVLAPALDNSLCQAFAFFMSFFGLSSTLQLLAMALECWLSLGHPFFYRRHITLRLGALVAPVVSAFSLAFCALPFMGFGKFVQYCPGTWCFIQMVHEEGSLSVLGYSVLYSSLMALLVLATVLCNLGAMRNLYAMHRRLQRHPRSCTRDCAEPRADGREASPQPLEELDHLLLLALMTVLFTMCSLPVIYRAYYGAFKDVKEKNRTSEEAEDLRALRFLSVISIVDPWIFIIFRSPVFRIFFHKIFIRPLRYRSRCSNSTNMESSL
In short: (§1)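 Rat C6 glioma cells stably expressing the human receptor, seeded 4,000/well overnight; 0.5 h in HBSS with 20 μM rolipram at room temperature; test compound for 10 or 50 min, then rising agonist concentrations for 40 min. Lysis, cAMP-d2/anti-cAMP-Cryptate TR-FRET (F665/F590).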

human IP receptors = human IP receptors (Homo sapiens, UniProt P43119); test: cAMP TR-FRET counter screen in C6-glioma cells, IP; type: cell-based; details: read-out: IP KB; Schild KB; C6-glioma cells overexpressing IP; agonist iloprost
In short: as §1

human IP receptors, sequence (P43119 whole entry): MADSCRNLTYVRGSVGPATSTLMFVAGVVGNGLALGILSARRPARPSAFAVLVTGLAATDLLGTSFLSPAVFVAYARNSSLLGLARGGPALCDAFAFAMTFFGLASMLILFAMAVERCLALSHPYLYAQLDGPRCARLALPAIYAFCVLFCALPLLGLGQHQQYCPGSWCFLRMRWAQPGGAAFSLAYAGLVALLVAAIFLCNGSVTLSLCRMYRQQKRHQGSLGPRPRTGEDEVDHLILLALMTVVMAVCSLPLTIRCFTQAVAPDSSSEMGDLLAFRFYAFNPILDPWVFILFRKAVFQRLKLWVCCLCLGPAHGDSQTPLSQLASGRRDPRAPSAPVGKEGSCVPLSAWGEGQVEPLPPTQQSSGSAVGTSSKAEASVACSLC

COc1ccc2cc(OCC3(C(=O)O)CN(C(=O)c4ccc(F)cc4)C3)ccc2c1 [PF-04418948]
Kb (human DP1 receptors): 48.3 µM
Kb (human IP receptors): 1.7 µM
